The record followed here is article PMC3308013 (Journal of Immunology (Baltimore, Md. : 1950), 2011).

Where no end group is shown, it is not given here.

The target in one test is H-2 Db (Mus musculus, UniProt P01899). Description: MHC peptide binding competition assay, purified H-2 Db. Put shortly: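 Peptides radiolabelled by chloramine T; 1–10 nM label co-incubated at room temperature for 2 d with 1 μM to 1 nM purified H-2 Db, 1–3 μM human β2-microglobulin and protease inhibitors. Complexes captured on 28-14-8s Ab-coated plates; bound cpm counted. Test peptide at six concentrations over a 100,000-fold range, ≥3 independent assays; IC50 = concentration giving 50% inhibition of label binding.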
Sequence of H-2 Db (P01899 25-362): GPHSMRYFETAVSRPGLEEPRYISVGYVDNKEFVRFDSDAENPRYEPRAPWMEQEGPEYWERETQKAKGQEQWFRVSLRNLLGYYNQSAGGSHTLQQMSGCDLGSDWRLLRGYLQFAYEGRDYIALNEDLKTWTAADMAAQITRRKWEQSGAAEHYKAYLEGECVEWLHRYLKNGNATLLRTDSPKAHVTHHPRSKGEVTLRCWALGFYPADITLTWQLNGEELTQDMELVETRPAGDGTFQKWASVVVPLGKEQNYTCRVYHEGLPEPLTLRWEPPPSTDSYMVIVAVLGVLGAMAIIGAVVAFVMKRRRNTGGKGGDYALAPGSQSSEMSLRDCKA
Sequence of H-2 Db (P61769 21-119, further chain): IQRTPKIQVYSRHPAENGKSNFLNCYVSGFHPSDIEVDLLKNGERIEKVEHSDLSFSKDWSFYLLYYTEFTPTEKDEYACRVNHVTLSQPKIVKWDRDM

In a further test the target is H-2 Kb (Mus musculus, UniProt P01901). Description: MHC peptide binding competition assay, purified H-2 Kb.
Sequence of H-2 Kb (P01901 22-369): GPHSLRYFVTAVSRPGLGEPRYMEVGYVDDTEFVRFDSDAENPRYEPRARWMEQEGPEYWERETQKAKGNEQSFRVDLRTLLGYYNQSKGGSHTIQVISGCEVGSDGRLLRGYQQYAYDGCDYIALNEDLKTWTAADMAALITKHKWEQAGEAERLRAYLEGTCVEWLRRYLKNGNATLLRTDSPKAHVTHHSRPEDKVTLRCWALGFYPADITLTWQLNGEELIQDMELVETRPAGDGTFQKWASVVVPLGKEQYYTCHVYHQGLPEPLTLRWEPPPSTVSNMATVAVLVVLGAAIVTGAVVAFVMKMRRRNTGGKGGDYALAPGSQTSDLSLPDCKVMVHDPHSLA
Sequence of H-2 Kb (P61769 21-119 partner): as the sequence (P61769 21-119, further chain) above

As usually defined, the IC50 is the point on the concentration scale where inhibition reaches its midpoint. Consider FGLLNYALV [FGLLNYALV], for which the half-maximal inhibitory concentration (IC50) on H-2 Db was found to be 1 nM.
Same read-out and setting: to FAFVNAAHA [FAFVNAAHA] belongs 4.9 nM.
At H-2 Db, FLPRLGTEL [FLPRLGTEL] yielded an IC50 of 3050 nM.
At H-2 Kb, LGYAYINS [LGYAYINS] gave an IC50 of 10 nM.
YQPLLSNTL [YQPLLSNTL] registered an IC50 at H-2 Db of 5150 nM.
Same read-out and setting: the value for AAIENYVRF [AAIENYVRF] was 38 nM.
With YRFLFAFL [YRFLFAFL], the IC50 on H-2 Kb was 5.4 nM.
Take GAINFINL [GAINFINL]: the IC50 on H-2 Kb amounted to 6.2 nM.
Sequence SFYRFLFA [SFYRFLFA] yielded an IC50 on H-2 Kb of 64 nM.
At H-2 Db, AVCINNTFL [AVCINNTFL] registered a concentration for half-maximal inhibition (IC50) of 450 nM.
QTFDFGRL [QTFDFGRL]: the IC50 at H-2 Kb stood at 2.1 nM.
The sequence LAVVLWSLL [LAVVLWSLL] displayed a half-inhibitory concentration (IC50) on H-2 Db of 2780 nM.
At H-2 Kb, INNTFLHL [INNTFLHL] came in with a concentration for half-maximal inhibition (IC50) of 2 nM.
At H-2 Db, GAMRAVVPI [GAMRAVVPI] registered an IC50 of 499 nM.
On the same count and under the same terms, to SARMLGDVM [SARMLGDVM] belongs 9210 nM; to WMKMNQTLL [WMKMNQTLL], 131 nM.
YSVENVGLL [YSVENVGLL] gave a 50% inhibitory concentration (IC50) at H-2 Db of 1.9 nM.
